Laboratory results as given in publication PMC11911394 (Nature Communications, 2025).
Each block holds one compound with its values, some of them ahead of it.

Assays:
nirFAST [1] = experiment: Characterization of nirFAST with prototypical FAST; type: physicochemical; conditions: fluorogen bound to nirFAST
Procedure, shortened: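 His-tag-purified protein came from E. coli BL21(DE3) or Rosetta(DE3)pLysS, induced overnight with 1 mM IPTG at 16 °C and isolated on Ni-NTA. Spectra were recorded in PBS pH 7.4 at 25 °C on a plate reader. Quantum yield was measured in 96-well plates against a reference fluorogen:protein complex. Protein was 40 µM, with fluorogen usually 6 to 0.375 µM, giving >99% complex.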

[2] = type: physicochemical; conditions: exciting with red light
Procedure, shortened: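 Steady-state UV-Vis absorption and fluorescence spectra were recorded on a plate reader in PBS pH 7.4 at 25 °C.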

HeLa cells = experiment: Cell viability assay; type: cell-based; conditions: at the dose used for imaging; HeLa and HEK293T (Supplementary Fig. 8)
Procedure, shortened: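 HeLa cells were grown in MEM with phenol red, Glutamax I, 1 mM sodium pyruvate, 1% non-essential amino acids, 10% FBS and 1% penicillin–streptomycin at 37 °C and 5% CO₂. They were exposed to fluorogen at the indicated concentrations for 24 h. Viability was read as CellTiter-Glo luminescence on a plate reader, per kit protocol.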

nirFAST [3] = experiment: nirFAST labeling kinetics in live HeLa cells; type: cell-based; conditions: 10 µM fluorogen
zebrafish larvae = experiment: Imaging of injected nirFAST-expressing HEK293T cells in zebrafish larvae; type: in vivo, zebrafish (Danio rerio); conditions: zebrafish larvae 4 dpf, 45 min of treatment
Procedure, shortened: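 HEK293T cells were transfected with a nirFAST-P2A-EGFP plasmid and, after 24 h, suspended at 10,000,000 cells/mL in serum-free DMEM. About 5–10 nL was microinjected near the heart of 2 dpf nacre larvae anesthetized with 0.02% MS-222. Larvae were raised at 28 °C, and green-positive ones were chosen. At 4 dpf they were incubated 45 min with fluorogen, anesthetized, mounted laterally in 0.8% low-melt agarose and imaged confocally.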

[4] = system: LAMP1–mCherry–FIREtag and nir-FIREmate–KIF17; experiment: nirCATCHFIRE control of lysosome positioning; type: cell-based; conditions: HeLa cells co-expressing LAMP1–mCherry–FIREtag and nir-FIREmate–KIF17

- FQY of assembly with nirFAST (nirFAST [1]): 24%
Structure (SMILES): COc1cc(/C=C2\SC(=S)NC2=O)cc(OC)c1O [HBR-3,5DOM]

- fluorescence of free fluorogen [2]: completely non-fluorescent
Structure (SMILES): COc1cc(/C=C/C=C2\SC(=S)NC2=O)cc(OC)c1O [HPAR-3,5DOM, (Z)-5-((E)-3-(4-hydroxy-3,5-dimethoxyphenyl)allylidene)-2-thioxothiazolidin-4-one]
- toxicity for mammalian cells (HeLa cells): non-toxic
- time to complete labeling of nirFAST after fluorogen addition (nirFAST [3]): complete within twenty seconds
- detection of nirFAST-expressing HEK293T cells in larvae (zebrafish larvae): efficiently detected
- effect on lysosome positioning [4]: displacement of lysosomes from the perinuclear region to the cell periphery

Second part, the compound before the results:

Structure (SMILES): Cc1cc(/C=C2\SC(=S)NC2=O)c(C)cc1O [HBR-2,5DM]
- fluorescence activation by nirFAST (nirFAST [1]): failed to activate efficiently the fluorescence

Structure (SMILES): Cc1cc(/C=C2\SC(=S)NC2=O)cc(C)c1O [HBR-3,5DM]
- FQY of assembly with nirFAST (nirFAST [1]): 37%

Structure (SMILES): Cc1cc(/C=C2\SC(=S)NC2=O)ccc1O [HMBR]
- fluorescence activation by nirFAST (nirFAST [1]): failed to activate efficiently the fluorescence
